Reference: ChEMBL document CHEMBL1126047, “Novel non-nucleoside inhibitors of HIV-1 reverse transcriptase. 2. Tricyclic pyridobenzoxazepinones and dibenzoxazepinones” (J Med Chem, 1992)

What follows are compounds tested against Human immunodeficiency virus type 1 reverse transcriptase (Human immunodeficiency virus 1, UniProt Q72547) (assay: In vitro inhibitory activity against HIV-1 reverse transcriptase.).

Compound | IC50
CCCN1C(=O)c2ccccc2Oc2ccccc21 | 375 nM
CCCN1C(=O)c2cc(N)ccc2Oc2cc(C)c(C)cc21 | 165 nM
CC(C)N1C(=O)c2ccccc2Oc2ccccc21 | 340 nM
CSCCN1C(=O)c2ccccc2Oc2nc(Cl)ccc21 | 72 nM
Cc1ccc2c(c1)Oc1ccc(O)cc1C(=O)N2C | 640 nM
CCN1C(=S)c2cccnc2Oc2cc(C)cc(C)c21 | 90 nM
CCN1C(=O)c2cccnc2Oc2cc(C)cc(N)c21 | 132 nM
CCN1C(=O)c2cccnc2Oc2cc(C)cc(C#N)c21 | 19 nM
Cc1cc2c(cc1C)N(C)C(=O)c1cc(N)cnc1O2 | 322 nM
CN1C(=O)c2cc(N)ccc2Oc2ccccc21 | 180 nM
CCN1C(=O)c2cc(N)cnc2Oc2cc(C)cc(C)c21 | 27 nM
Cc1cc(C#N)c2c(c1)Oc1ncccc1C(=O)N2C | 55 nM
Cc1cc(C)c2c(c1)Oc1ccccc1C(=O)N2C | 57 nM
Cc1cc(C)c2c(c1)Oc1ccc(O)cc1C(=O)N2C | 63 nM
CCCN1C(=O)c2ccccc2Oc2nc(Cl)ccc21 | 210 nM
CCN1C(=O)c2cccnc2Oc2cccc([N+](=O)[O-])c21 | 343 nM
Cc1cc(N)c2c(c1)Oc1ncccc1C(=O)N2C | 1000 nM
CCCN1C(=O)c2cc(N)ccc2Oc2ccc(C)c(C)c21 | 670 nM
Cc1cc(C)c2c(c1)Oc1ccc(C#N)cc1C(=O)N2C | 50 nM
Cc1ccc2c(c1)Oc1ccc(C#N)cc1C(=O)N2C | 280 nM
CCN1C(=O)c2cc(N)ccc2Oc2ccc(C)cc21 | 240 nM

Compound | IC50
COC(=O)c1cc(C)cc2c1N(C)C(=O)c1cccnc1O2 | 22 nM
CCN1C(=O)c2cc(N)ccc2Oc2cc(C)cc(C)c21 | 43 nM
CCN1C(=O)c2ccccc2Oc2ccccc21 | 560 nM
CCN1C(=O)c2cc(N)ccc2Oc2cccc(C)c21 | 60 nM
CCN1C(=O)c2cc(N)cnc2Oc2cc(C)c(C)cc21 | 71 nM
CCCN1C(=O)c2cc(N)ccc2Oc2cc(C)ccc21 | 130 nM
CCCN1C(=O)c2cc(N)ccc2Oc2cccc(C)c21 | 260 nM
CCN1C(=O)c2cc(N)ccc2Oc2ccccc21 | 145 nM
CCCN1C(=O)c2ccccc2Sc2ccccc21 | 400 nM
Cc1cc(C)c2c(c1)Oc1ccc(N)cc1C(=O)N2C | 20 nM
Cc1ccc2c(c1)Oc1ncc(N)cc1C(=O)N2C | 250 nM
Cc1cc(C)c2c(c1)Oc1ncc(N)cc1C(=O)N2C | 46 nM
Cc1ccc2c(c1)Oc1ccc(N)cc1C(=O)N2C | 30 nM
Cc1cc2c(c([N+](=O)[O-])c1)N(C)C(=O)c1cccnc1O2 | 23 nM
CCCN1C(=S)c2ccccc2Oc2ccccc21 | 2200 nM
Cc1cc2c(cc1C)N(C(C)C)C(=O)c1cc(N)cnc1O2 | 45 nM
C=CCN1C(=O)c2ccccc2Oc2ccccc21 | 465 nM
CCN1C(=O)c2cccnc2Oc2cc(C)cc([N+](=O)[O-])c21 | 31 nM
CCN1C(=O)c2cccnc2Oc2cc(C)cc(C)c21 | 29 nM
CCCN1C(=O)c2cc(N)ccc2Oc2c(C)cc(C)cc21 | 900 nM
Cc1ccc2c(c1)Oc1ccccc1C(=O)N2C | 600 nM

What follows are compounds tested against Human immunodeficiency virus type 1 reverse transcriptase (Human immunodeficiency virus 1) (UniProt Q72547) (assay: Inhibition of HIV-1 reverse transcriptase at a concentration of 1 uM).
Summary of the method: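 Recombinant p66/p51 heterodimer RT (>95% homogeneous) at 0.5 nM, with poly(rC):oligo(dG) 0.8 µg/mL and 500 nM [3H]dGTP. Compound in DMSO, diluted in buffer; enzyme-started, 1 h at room temperature. TCA/pyrophosphate-precipitated product filtered and counted; inhibition versus no-compound reactions.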

Compound | inhibition
CCCN1C(=O)c2ccccc2Oc2ccccc21 | 72%
Cc1ccc2c(c1)Oc1ncc([N+](=O)[O-])cc1C(=O)N2C | 0%
CCCN1C(=O)c2cc(N)ccc2Oc2cc(C)c(C)cc21 | 87%
CC(C)N1C(=O)c2ccccc2Oc2ccccc21 | 73%
CSCCN1C(=O)c2ccccc2Oc2nc(Cl)ccc21 | 79%
Cc1ccc2c(c1)Oc1ccc(O)cc1C(=O)N2C | 58%
CN1C(=O)c2cccnc2Oc2cc(N)ccc21 | 0%
CCN1C(=S)c2cccnc2Oc2cc(C)cc(C)c21 | 82%
Cc1cccc2c1N(C)C(=O)c1ccccc1O2 | 36%
Cc1cc(C)c2c(n1)Oc1ccccc1C(=O)N2C | 25%
Cc1cccc2c1NC(=O)c1cc(N)ccc1O2 | 31%
CCN1C(=O)c2cccnc2Oc2cc(C)cc(N)c21 | 73%
CN1C(=O)c2cccnc2Oc2cc(O)ccc21 | 14%
CCCN1C(=O)c2cccnc2Oc2ncccc21 | 5%
COC(=N)c1cc(C)cc2c1N(C)C(=O)c1cccnc1O2 | 0%
CN1C(=O)c2ccccc2Oc2ccccc21 | 20%
CCCN1C(=O)c2cc(N)ccc2Oc2ccc(C)cc21 | 53%
CCN1C(=O)c2cccnc2Oc2cc(C)cc(C#N)c21 | 96%
Cc1cc2c(cc1C)N(C)C(=O)c1cc(N)cnc1O2 | 72%
CN1C(=O)c2cccnc2Oc2cccc(C#N)c21 | 29%
CN1C(=O)c2cc(N)ccc2Oc2ccccc21 | 73%
CCN1C(=O)c2cc(N)cnc2Oc2cc(C)cc(C)c21 | 93%

Compound | inhibition
Cc1cc(C#N)c2c(c1)Oc1ncccc1C(=O)N2C | 88%
Cc1cc(C)c2c(c1)Oc1ccccc1C(=O)N2C | 86%
CCCN1C(=O)c2ccccc2S(=O)(=O)c2ccccc21 | 31%
CN1C(=O)c2ccccc2Oc2ncccc21 | 2%
Cc1cc(C)c2c(c1)Oc1ccc(O)cc1C(=O)N2C | 80%
CCCN1C(=O)c2ccccc2Oc2nc(Cl)ccc21 | 68%
CCN1C(=O)c2cccnc2Oc2cccc([N+](=O)[O-])c21 | 58%
Cc1cc(C)c2c(c1)Oc1ccccc1C(=O)N2 | 39%
Cc1cc2c(c(C(=O)O)c1)N(C)C(=O)c1cccnc1O2 | 0%
Cc1cc(N)c2c(c1)Oc1ncccc1C(=O)N2C | 53%
CCCN1C(=O)c2cc(N)ccc2Oc2ccc(C)c(C)c21 | 63%
Cc1cc(C)c2c(c1)Oc1ccc(C#N)cc1C(=O)N2C | 77%
COc1ccc2c(c1)Oc1ncccc1C(=O)N2C | 24%
CN(C)c1ccc2c(c1)Oc1ncccc1C(=O)N2C | 34%
CN1C(=O)c2cccnc2Oc2ccccc21 | 23%
CCCN1C(=O)c2ccccc2[S+]([O-])c2ccccc21 (configuration not stated) | 20%
Cc1ccc2c(c1)Oc1ccc(C#N)cc1C(=O)N2C | 69%
CCCN1C(=O)c2cccnc2Oc2ccccc21 | 31%
CCN1C(=O)c2cc(N)ccc2Oc2ccc(C)cc21 | 76%
C=CCN1C(=O)c2cccnc2Oc2ccccc21 | 40%
CON1C(=O)c2ccccc2Oc2ccccc21 | 36%
CNc1ccc2c(c1)C(=O)N(C)c1ccccc1O2 | 40%

Compound | inhibition
COC(=O)c1cc(C)cc2c1N(C)C(=O)c1cccnc1O2 | 95%
CN1C(=O)c2cc(C#N)ccc2Oc2ccccc21 | 12%
CCN1C(=O)c2cc(N)ccc2Oc2cc(C)cc(C)c21 | 95%
CN1C(=O)c2ccc(N)cc2Oc2ccccc21 | 19%
Cc1ccc2c(c1)Oc1ncccc1C(=O)N2C | 43%
CCN1C(=O)c2ccccc2Oc2ccccc21 | 54%
CN1C(=O)c2ccccc2Oc2nc(Cl)ccc21 | 21%
CCN1C(=O)c2cc([N+](=O)[O-])ccc2Oc2ccccc21 | 23%
CCN1C(=O)c2cc(N)ccc2Oc2cccc(C)c21 | 90%
CN1C(=O)c2ccccc2Oc2cc(N)ccc21 | 20%
CCN1C(=O)c2cc(N)cnc2Oc2cc(C)c(C)cc21 | 83%
CCCN1C(=O)c2cc(N)ccc2Oc2cc(C)ccc21 | 84%
CCCN1C(=O)c2cc(N)ccc2Oc2cccc(C)c21 | 70%
CCN1C(=O)c2cc(N)ccc2Oc2ccccc21 | 82%
CCCN1C(=O)c2ccccc2Sc2ccccc21 | 77%
Cc1cc(C)c2c(c1)Oc1ccc(N)cc1C(=O)N2C | 95%
CC(C)CN1C(=O)c2ccccc2Oc2ncccc21 | 29%
Cc1ccc2c(c1)Oc1ncc(N)cc1C(=O)N2C | 57%
CCN1C(=O)c2cccnc2Oc2ccccc21 | 25%
Cc1cc2c(c(S(C)(=O)=O)c1)N(C)C(=O)c1cccnc1O2 | 27%
Cc1cc(C)c2c(c1)Oc1ncc(N)cc1C(=O)N2C | 92%
O=C1Nc2ccccc2Oc2ccccc21 | 30%

Compound | inhibition
Cc1ccc2c(c1)Oc1ccc(N)cc1C(=O)N2C | 96%
CCN1C(=O)c2cccnc2Oc2cccc(N)c21 | 33%
Cc1cc2c(c([N+](=O)[O-])c1)N(C)C(=O)c1cccnc1O2 | 85%
CCN1C(=O)c2ccccc2Oc2nc(Cl)ccc21 | 35%
CCCN1C(=S)c2ccccc2Oc2ccccc21 | 46%
Cc1cc2c(cc1C)N(C(C)C)C(=O)c1cc(N)cnc1O2 | 89%
Cc1cc2c(c(C(N)=O)c1)N(C)C(=O)c1cccnc1O2 | 31%
Cc1cc(CO)c2c(c1)Oc1ncccc1C(=O)N2C | 39%
C=CCN1C(=O)c2ccccc2Oc2ccccc21 | 58%
CN1C(=O)c2cccnc2Oc2cc(F)ccc21 | 3%
CCN1C(=O)c2cccnc2Oc2cc(C)cc([N+](=O)[O-])c21 | 85%
CCN1C(=O)c2cccnc2Oc2cc(C)cc(C)c21 | 92%
CN1C(=O)c2cccnc2Oc2cc([N+](=O)[O-])ccc21 | 0%
CCCN1C(=O)c2cc(N)ccc2Oc2c(C)cc(C)cc21 | 52%
CN1C(=O)c2cc(CN)ccc2Oc2ccccc21 | 0%
O=C1c2ccccc2Oc2ccccc2N1O | 15%
Cc1ccc2c(c1)Oc1ccccc1C(=O)N2C | 66%
Cc1ccc2c(c1)Oc1ncccc1C(=O)N2 | 5%
CCN1Cc2ccccc2Oc2ccccc21 | 12%

These compounds were tested on T-cell (assay: In vitro inhibitory activity against HIV-1(IIIB) replication in human T-cells (c8166).).
Assay type: functional, cell-based
Summary of the method: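 CD4+ human T-cell line c8166 infected with HIV-1 IIIB. Syncytia formation scored, with IC50 taken as the concentration giving a 50% reduction in centers of syncytia.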

Compound | IC50
CCN1C(=O)c2cc(N)cnc2Oc2cc(C)cc(C)c21 | 54 nM
Cc1cc(C)c2c(c1)Oc1ccccc1C(=O)N2C | 38 nM
Cc1cc(C)c2c(c1)Oc1ccc(O)cc1C(=O)N2C | 88 nM
Cc1cc(C)c2c(c1)Oc1ccc(C#N)cc1C(=O)N2C | 31 nM
Cc1cc(C)c2c(c1)Oc1ncc(N)cc1C(=O)N2C | 115 nM
